Reference: ChEMBL document CHEMBL4138104, “Indole carboxylic acid esters of melampomagnolide B are potent anticancer agents against both hematological and solid tumor cells” (Eur J Med Chem, 2017)

How the values were obtained:
Format in all cases: functional
SN12C = test: Growth inhibition of human SN12C cells incubated for 48 hrs by sulforhodamine B assay
Method in brief: (§1)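 NCI-60 screen. Compounds were dosed at five concentrations spanning 10^-4 to 10^-8 M for 48 h at 37 °C. Cells were TCA-fixed, stained with 0.4% SRB and read at 515 nm against time-zero and vehicle controls. GI50 is the concentration giving a 50% reduction in net protein increase.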

SK-OV-3 = test: Growth inhibition of human SKOV3 cells incubated for 48 hrs by sulforhodamine B assay; conditions: SK-OV-3, 48 h; method in brief: as §1
HT-29 = test: Growth inhibition of human HT-29 cells incubated for 48 hrs by sulforhodamine B assay; conditions: HT-29, 48 h; method in brief: as §1
HCT-15 = test: Growth inhibition of human HCT15 cells incubated for 48 hrs by sulforhodamine B assay; conditions: HCT-15, 48 h; method in brief: as §1
SW-620 = test: Growth inhibition of human SW620 cells incubated for 48 hrs by sulforhodamine B assay; conditions: SW-620, 48 h
Method in brief: (§2)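 NCI-60 screen run at NCI. Cells grown in RPMI medium with 5% FBS and 2 mM L-glutamine, plated at 5,000–40,000 cells/well, and preincubated 24 h at 37 °C. Time-zero plates were TCA-fixed. Compounds came from DMSO stocks and were tested at five concentrations from 10^-4 to 10^-8 M for 48 h. Cells were then TCA-fixed, stained with 0.4% SRB, and OD read at 515 nm. GI50 is the concentration giving a 50% reduction in net protein increase versus control.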

SF-295 = test: Growth inhibition of human SF295 cells incubated for 48 hrs by sulforhodamine B assay; conditions: SF-295, 48 h; method in brief: as §1
OVCAR-5 = test: Growth inhibition of human OVCAR5 cells incubated for 48 hrs by sulforhodamine B assay; conditions: OVCAR-5, 48 h; method in brief: as §1
SF-268 = test: Growth inhibition of human SF268 cells incubated for 48 hrs by sulforhodamine B assay; conditions: SF-268, 48 h; method in brief: as §1
NCI-H460 = test: Growth inhibition of human NCI-H460 cells incubated for 48 hrs by sulforhodamine B assay; conditions: NCI-H460, 48 h; method in brief: as §1
MCF7 = test: Growth inhibition of human MCF7 cells incubated for 48 hrs by sulforhodamine B assay; conditions: MCF7, 48 h; method in brief: as §1
RPMI-8226 = test: Growth inhibition of human RPMI8226 cells incubated for 48 hrs by sulforhodamine B assay; conditions: RPMI-8226, 48 h; method in brief: as §1
SF-539 = test: Growth inhibition of human SF539 cells incubated for 48 hrs by sulforhodamine B assay; conditions: SF-539, 48 h; method in brief: as §1
NCI-H23 = test: Growth inhibition of human NCI-H23 cells incubated for 48 hrs by sulforhodamine B assay; conditions: NCI-H23, 48 h; method in brief: as §1
[1] = Cytotoxicity against human M9-ENL1 cells assessed as reduction in cell viability by trypan blue staining-based assay
Method in brief: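 M9-ENL1 AML cells (MLL-ENL-transduced human blood cells) plated at 10^6 cells/mL in alpha-MEM with 5% human plasma, 20% FBS, SCF, IL-3, IL-7 and FLT3. Drug diluted from DMSO stock into PBS, final DMSO ≤0.5%. After 24 h exposure, dead cells assessed by trypan blue and by flow cytometry (Annexin V/PI or Annexin V/7-AAD). Viability normalized to vehicle; EC50 from dose-response curves; triplicate.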

MOLT-4 = test: Growth inhibition of human MOLT4 cells incubated for 48 hrs by sulforhodamine B assay; conditions: MOLT-4, 48 h; method in brief: as §1
SNB-19 = test: Growth inhibition of human SNB19 cells incubated for 48 hrs by sulforhodamine B assay; conditions: SNB-19, 48 h; method in brief: as §2
UACC-257 = test: Growth inhibition of human UACC257 cells incubated for 48 hrs by sulforhodamine B assay; conditions: UACC-257, 48 h; method in brief: as §2
SK-MEL-28 = test: Growth inhibition of human SK-MEL-28 cells incubated for 48 hrs by sulforhodamine B assay; conditions: SK-MEL-28, 48 h; method in brief: as §1
LOX IMVI = test: Growth inhibition of human LOXIMVI cells incubated for 48 hrs by sulforhodamine B assay; method in brief: as §1
U-251 = test: Growth inhibition of human U251 cells incubated for 48 hrs by sulforhodamine B assay; conditions: U-251, 48 h; method in brief: as §2
UO-31 = test: Growth inhibition of human UO31 cells incubated for 48 hrs by sulforhodamine B assay; conditions: UO-31, 48 h; method in brief: as §2
HCC 2998 = test: Growth inhibition of human HCC2998 cells incubated for 48 hrs by sulforhodamine B assay; conditions: HCC 2998, 48 h; method in brief: as §1
NCI-H322M = test: Growth inhibition of human NCI-H322M cells incubated for 48 hrs by sulforhodamine B assay; method in brief: as §1
NCI/ADR-RES = test: Growth inhibition of human NCI/ADR-RES cells incubated for 48 hrs by sulforhodamine B assay; method in brief: as §1
HOP-92 = test: Growth inhibition of human HOP92 cells incubated for 48 hrs by sulforhodamine B assay; conditions: HOP-92, 48 h; method in brief: as §1
UACC-62 = test: Growth inhibition of human UACC62 cells incubated for 48 hrs by sulforhodamine B assay; conditions: UACC-62, 48 h; method in brief: as §2
A498 = test: Growth inhibition of human A498 cells incubated for 48 hrs by sulforhodamine B assay; conditions: A498, 48 h; method in brief: as §1
HCT-116 = test: Growth inhibition of human HCT116 cells incubated for 48 hrs by sulforhodamine B assay; conditions: HCT-116, 48 h; method in brief: as §1
OVCAR-8 = test: Growth inhibition of human OVCAR8 cells incubated for 48 hrs by sulforhodamine B assay; conditions: OVCAR-8, 48 h; method in brief: as §1
NCI-H226 = test: Growth inhibition of human NCI-H226 cells incubated for 48 hrs by sulforhodamine B assay; conditions: NCI-H226, 48 h; method in brief: as §1
HL-60(TB) = test: Growth inhibition of human HL-60(TB) cells incubated for 48 hrs by sulforhodamine B assay; conditions: HL-60, 48 h
Method in brief: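 Performed at NCI's 60-line screen. Cells grown in RPMI with 5% FBS and 2 mM L-glutamine, plated 5,000–40,000 cells/well and incubated 24 h at 37 °C before compound addition. DMSO stocks were diluted in medium with gentamicin, and five concentrations spanning 10^-4 to 10^-8 M were tested. Exposure was 48 h. Cells were fixed with TCA, stained with SRB, and read at 515 nm. GI50 taken from log dose-response curves as 50% reduction in net protein increase versus control.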

KM12 = test: Growth inhibition of human KM12 cells incubated for 48 hrs by sulforhodamine B assay; conditions: KM12, 48 h; method in brief: as §1
NCI-H522 = test: Growth inhibition of human NCI-H522 cells incubated for 48 hrs by sulforhodamine B assay; conditions: NCI-H522, 48 h; method in brief: as §1
CCRF-CEM = test: Growth inhibition of human CCRF-CEM cells incubated for 48 hrs by sulforhodamine B assay; method in brief: as §1
RXF 393 = test: Growth inhibition of human RXF393 cells incubated for 48 hrs by sulforhodamine B assay; conditions: RXF 393, 48 h; method in brief: as §1
Malme-3M = test: Growth inhibition of human MALME-3M cells incubated for 48 hrs by sulforhodamine B assay; method in brief: as §1
A549 = test: Growth inhibition of human A549/ATCC cells incubated for 48 hrs by sulforhodamine B assay; conditions: A549, 48 h; method in brief: as §1

| SMILES | GI50 (SN12C) | GI50 (SK-OV-3) | GI50 (HT-29) | GI50 (HCT-15) | GI50 (SW-620) | GI50 (SF-295) | GI50 (OVCAR-5) | GI50 (SF-268) | GI50 (NCI-H460) | GI50 (MCF7) | GI50 (RPMI-8226) | GI50 (SF-539) | GI50 (NCI-H23) | EC50 [1] | GI50 (MOLT-4) | GI50 (SNB-19) | GI50 (UACC-257) | GI50 (SK-MEL-28) | GI50 (LOX IMVI) | GI50 (U-251) | other results |
| --- | --- | --- | --- | --- | --- | --- | --- | --- | --- | --- | --- | --- | --- | --- | --- | --- | --- | --- | --- | --- | --- |
| C=C1C(=O)O[C@@H]2[C@H]3O[C@]3(C)CC/C=C(/COC(=O)c3cc4ccccc4[nH]3)CC[C@@H]12 | 1.74 µM | 1.65 µM | 0.27 µM | 0.21 µM | 0.25 µM | 1.71 µM | 1.14 µM | 1.59 µM | 1.73 µM | 0.3 µM | 0.26 µM | 1.32 µM | 1.69 µM | 1.1 µM | 1.51 µM | 1.6 µM | 1.61 µM | 1.29 µM | 0.18 µM | 1.89 µM | GI50 (UO-31): 0.88 µM; GI50 (HCC 2998): 2.14 µM; GI50 (NCI-H322M): 1.68 µM; GI50 (NCI/ADR-RES): 2.2 µM; GI50 (HOP-92): 0.48 µM; GI50 (UACC-62): 1.47 µM; GI50 (A498): 1.74 µM; GI50 (HCT-116): 0.19 µM; GI50 (OVCAR-8): 1.99 µM; GI50 (NCI-H226): 1.47 µM; GI50 (HL-60(TB)): 0.54 µM; GI50 (KM12): 2.05 µM; GI50 (NCI-H522): 0.75 µM; GI50 (CCRF-CEM): 0.28 µM; GI50 (RXF 393): 1.07 µM; GI50 (Malme-3M): 1.56 µM; GI50 (A549): 2.06 µM |
| C=C1C(=O)O[C@@H]2[C@H]3O[C@]3(C)CC/C=C(/COC(=O)c3cc4cc(OC)ccc4[nH]3)CC[C@@H]12 | 1.77 µM | 4.9 µM | 0.35 µM | 0.32 µM | 0.64 µM | 2.42 µM | 1.77 µM | 1.66 µM | 1.83 µM | 0.34 µM | 0.5 µM | 1.02 µM | 1.49 µM | 1.8 µM | 1.32 µM | 1.57 µM | 1.61 µM | 1.23 µM | 0.3 µM | 1.6 µM | GI50 (UO-31): 1.12 µM; GI50 (HCC 2998): 1.54 µM; GI50 (NCI-H322M): 1.88 µM; GI50 (NCI/ADR-RES): 1.68 µM; GI50 (HOP-92): 0.44 µM; GI50 (UACC-62): 1.38 µM; GI50 (A498): 1.63 µM; GI50 (HCT-116): 0.42 µM; GI50 (OVCAR-8): 1.58 µM; GI50 (NCI-H226): 1.57 µM; GI50 (HL-60(TB)): 0.32 µM; GI50 (KM12): 1.54 µM; GI50 (NCI-H522): 0.7 µM; GI50 (CCRF-CEM): 0.34 µM; GI50 (RXF 393): 1.14 µM; GI50 (Malme-3M): 1.61 µM; GI50 (A549): 1.66 µM |
| C=C1C(=O)O[C@@H]2[C@H]3O[C@]3(C)CC/C=C(/COC(=O)/C=C/c3c[nH]c4ccccc34)CC[C@@H]12 | 0.19 µM | 1.88 µM | 0.19 µM | 0.18 µM | 0.18 µM | 1.62 µM | 0.31 µM | 0.22 µM | 1.01 µM | 0.22 µM | 0.03 µM | 0.26 µM | 1.25 µM | 0.7 µM | 0.3 µM | 0.64 µM | 0.35 µM | 0.33 µM | 0.05 µM | 0.21 µM | GI50 (UO-31): 0.15 µM; GI50 (HCC 2998): 0.27 µM; GI50 (NCI-H322M): 1.73 µM; GI50 (NCI/ADR-RES): 0.35 µM; GI50 (HOP-92): 0.15 µM; GI50 (UACC-62): 0.17 µM; GI50 (A498): 0.27 µM; GI50 (HCT-116): 0.18 µM; GI50 (OVCAR-8): 0.19 µM; GI50 (NCI-H226): 0.23 µM; GI50 (HL-60(TB)): 0.25 µM; GI50 (KM12): 0.4 µM; GI50 (NCI-H522): 0.18 µM; GI50 (CCRF-CEM): 0.07 µM; GI50 (RXF 393): 0.17 µM; GI50 (Malme-3M): 0.28 µM; GI50 (A549): 1.27 µM |
